{"source": "ChEMBL document CHEMBL4706643", "about": "(J Med Chem, 2021)", "key": {"Hepatitis delta virus": {"tested_on": "Hepatitis delta virus", "assay": "Antiviral activity […] infected in C57B/L transgenic mouse harbouring human NTCP assessed as decrease in viral RNA levels in liver at 40 mg/kg, ip administered as single dose followed by HDV challenge at day 2 and measured at day 8 post infection by qPCR analysis", "format": "functional, organism-based", "conditions": "time 8.0 day", "in_short": "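Neonatal hNTCP-transgenic C57B/L mice received 40 mg/kg i.p. before HDV inoculation, either once or on two consecutive days (n = 4 per group; vehicle group n = 5). HDV was given at 5 × 10⁹ Geq i.p. on day 9 after birth, and mice were sacrificed on day 15. Liver RNA was assayed by RT-qPCR on cDNA from 20 ng RNA, with NTCP mRNA also measured. Group medians are shown.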"}, "[1]": {"molecular_target": "T1, Hepatic sodium/bile acid cotransporter (Homo sapiens, UniProt Q14973)", "T1 sequence (Q14973 whole entry)": "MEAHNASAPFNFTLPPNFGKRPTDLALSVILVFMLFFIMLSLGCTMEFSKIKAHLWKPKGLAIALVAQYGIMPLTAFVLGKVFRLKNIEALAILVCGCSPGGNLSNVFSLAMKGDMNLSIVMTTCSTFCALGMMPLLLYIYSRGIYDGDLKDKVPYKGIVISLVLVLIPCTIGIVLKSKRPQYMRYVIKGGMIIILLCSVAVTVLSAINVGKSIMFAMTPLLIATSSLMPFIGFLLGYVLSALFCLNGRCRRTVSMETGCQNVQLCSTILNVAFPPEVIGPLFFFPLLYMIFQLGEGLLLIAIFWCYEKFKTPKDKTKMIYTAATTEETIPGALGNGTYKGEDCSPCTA", "assay": "Inhibition of human NTCP expressed in human HepG2 cells assessed as decrease in NTCP surface expression at 2 uM incubated for 2 hrs by DAPI staining based analysis", "format": "cell-based", "conditions": "hepg2, 2 h, 2 h", "in_short": "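HepG2-NTCP cells treated 2 h with DMSO, compound or TLCA at 2 μM, then immunostained for NTCP to assess cell-surface distribution.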"}, "Hepatitis B virus": {"tested_on": "Hepatitis B virus", "assay": "(§1) Antiviral activity against HBV infected in human HepG2-NTCP cells assessed as reduction in HBeAg secretion cells inoculated with virus for 4 hrs at room temperature and 37 degree C for 24 hrs followed inoculum changed with PMM medium for every 2 days until day 5 post infection by ELISA", "format": "functional, organism-based"}, "[2]": {"molecular_target": "T1, Hepatic sodium/bile acid cotransporter", "assay": "Inhibition of human NTCP-mediated [3H]-TCA uptake expressed in human HepG2 cells incubated for 2 hrs followed by substrate addition and measured for 10 mins by microbeta liquid scintillation counter analysis", "format": "cell-based", "in_short": "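HepG2 cells expressing NTCP (human, mouse, monkey or tree shrew) seeded 4–6 h, PMM 20–24 h; compound 2 h, then Na+ Ringer's buffer with 2 μM 3H-TCA, 37 °C 10 min; PBS washes, lysis in 1% Triton X-100, scintillation counting. Single-concentration lines at 2 μM.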"}, "HepG2": {"tested_on": "HepG2", "assay": "as §1, with “HBV genotype C” for “HBV”, “secretion at 2 uM” for “secretion”", "format": "functional, cell-based", "conditions": "time 28.0 hrs", "in_short": "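HepG2-NTCP cells seeded 4–6 h, then primary maintenance medium 20–24 h; virus inoculum plus compound dilutions 4 h at room temperature, then 37 °C 24 h; medium changed every 2 days to PMM with 2% FBS until day 5 post infection. Secreted HBeAg measured by ELISA; IC50 by nonlinear regression from six or more points, three repeats.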"}}, "note": "“Also recorded” adds a separate entry of the source. The source made the active and inactive calls. The rule behind the calls is not given here.", "data": [{"smiles": "CC[C@@H]1NC(=O)[C@H]([C@@H]2O[C@@H](Sc3cccc(OCc4ccccc4)c3)C[C@H]2C)N(C)C(=O)[C@H](C(C)C)N(C)C(=O)[C@H](CC(C)C)N(C)C(=O)[C@H](CC(C)C)N(C)C(=O)[C@@H](C)NC(=O)[C@H](C)NC(=O)[C@H](CC(C)C)N(C)C(=O)[C@H](C(C)C)NC(=O)[C@H](CC(C)C)N(C)C(=O)CN(C)C1=O", "values": [{"measurement": "Activity", "setting": "Hepatitis delta virus", "value": "Active"}, {"measurement": "inhibition (INH)", "setting": "[1]", "value": "Active; also recorded: Not Active"}, {"measurement": "IC50", "setting": "Hepatitis B virus", "value": 0.11, "unit": "µM"}, {"measurement": "IC50", "setting": "[2]", "value": 0.066, "unit": "µM"}, {"measurement": "Activity", "setting": "HepG2", "value": "Active"}]}]}
